From PubChem
Most compounds without a hit are left out; they make up all but 2.2% or so of the library.
bCat nuc transl – alters nuclear translocation of beta-catenin in HeLa cells. immunofluorescence imaging. nuclear translocation activity, % at 5 µM. hit rate 0.3% among 190,000. AID 1665;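 active = nuclear translocation activity above 50% at 5 µM, with a well cell count of 50 or more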;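 note: per-cell ratio of nuclear to cytoplasmic median beta-catenin stain intensity; plate controls were DMSO negative control for no effect and GSK-3 inhibitor IX positive control for full effect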
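Test system: human HeLa cell line; Doses: 5 µM primary, 0.02–20 µM confirmation; Incubation: 24 h compound exposure, 37°C; Detection: beta-catenin immunofluorescence imaging with DAPI; Read-out: beta-catenin nuclear/cytoplasmic ratio, % activation.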
IEC-6 cytotox – counter-screen for KLF5 inhibitors: cytotoxicity in IEC-6 cells; AID 1825; IEC-6 cytotoxicity, luminescence viability; inhibition, % at 5 µM; hit rate 0.78% among 290,000;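 note: 0% = plate median of test compound wells and 100% = cytotoxic reference compound wells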
Ba/F3 V617F tox – lowers viability of Ba/F3 cells expressing EpoR and JAK2V617F; ATP luminescence; hit rate 1.1% among 220,000; inhibition, % at 5.6 µM; AID 1446;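 active = inhibition above the campaign mean plus 3 SD over all tested compounds, cut at about 24% in these data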;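 note: cytokine-independent growth of Ba/F3 cells driven by EpoR plus mutant JAK2; 0% = DMSO-treated cells and 100% = JAK inhibitor I control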
BaF3 tox – reduces parental Ba/F3 cell viability, JAK2V617F counter-screen; inhibition, % at 5.6 µM; CellTiter-Glo ATP luminescence; AID 1486; hit rate 1.1% among 220,000;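 active = inhibition above a per-campaign cutoff, the mean inhibition of all tested compounds plus 3 SD, cut at about 27% in these data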;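 note: 0% = DMSO wells and 100% = JAK Inhibitor I control wells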
MT stabilize HCS – microtubule stabilization, imaging screen | AID 2205 | hit rate 0.83% among 200,000 | % tubulin-high responders, % at 10 µM | HeLa tubulin immunostaining HCS, 24 h; share of cells brighter than vehicle mean+2SD;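 active = plate Z-score above 3 for both tubulin-high and condensed-nucleus cell shares, with cell loss under 80%, at 10 µM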;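 note: anti alpha tubulin signal scored within the nucleus-defined area of each cell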
APP transl inh – APP translation inhibition | SH-SY5Y APP 5'UTR-luciferase reporter, luminescence | inhibition, % at 2 µM | hit rate 0.82% among 190,000 | AID 1285;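 active = inhibition above a set limit, derived from the sample mean plus 3 SD, cut at about 45% in these data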
IEC-6 cytotox cf – confirmation of cytotoxic compounds in rat IEC-6 intestinal epithelial cells. AID 1907. hit rate 63% among 1,900. IEC-6 rat intestinal epithelial viability, luminescence. shares compounds with IEC-6 cytotox. inhibition, % at 5 µM;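 note: 0% = vehicle and 100% = reference cytotoxic drug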
The depositor's hits bear a star; . = no result given. Cut-off read from the data, not from the text of the source, unless noted: active = inhibition above about 22%; inactive = the rest.

SMILES	bCat nuc transl	IEC-6 cytotox	Ba/F3 V617F tox	BaF3 tox	MT stabilize HCS	APP transl inh	IEC-6 cytotox cf
CCN1/C(=C/c2sc(-c3ccccc3C)c[n+]2C)Sc2ccccc21	-1	34*	100*	80*	2	1	39*
CC(=O)c1cccc(CN2CCN(Cc3ccccc3)C(CCO)C2)c1 (centres undefined)	1	-4	-2	0	10	2	.
Clc1ccc2nc(COc3ccccc3)[nH]c2c1	.	27*	.	.	.	.	12
O=C(O)c1cc(NS(=O)(=O)c2ccc(N3CCCCC3)c([N+](=O)[O-])c2)cc(C(=O)O)c1	-1	-1	1	4	2	7	.
C/C(=N\NC(=O)c1ccccc1Cl)c1ccccn1	.	41*	.	.	.	.	66*
CN1CCc2cc3c(c4c2[C@H]1[C@H](O)c1ccccc1-4)OCO3	.	44*	65*	65*	3	4	5
NC(=O)c1c(NC(=O)c2ccc([N+](=O)[O-])o2)sc2c1CCCC2	.	100*	.	.	.	.	39*
CC(C)c1ccc(NC(=O)Nc2cnccn2)cc1	.	42*	.	.	.	.	15
O=C(N/N=C/c1ccccc1)C(=O)N/N=C/c1ccccc1	.	-4	.	.	.	.	.
COc1ccc(Nc2c3c(nc4ccccc24)CCC3)cc1	.	12	.	.	.	.	.
Cc1ccc(-n2c(=O)c3sccc3n(CC(=O)NCc3ccco3)c2=O)cc1	-1	-1	-6	3	4	14	.
COC(=O)[C@@H]1Cc2c([nH]c3ccccc23)C(C)(C)N1C(=O)CCl	.	95*	.	.	.	.	36*
CCOc1ccc(-c2c[n+]3c(n2-c2ccccc2)CCCCC3)cc1	-2	25*	89*	70*	3	-22	19
COc1cc2c3c(c1)C(C)=CC(C)(C)N3C(=O)C2=O	0	87*	-7	-1	4	30	44*
Cc1cccc(-n2c(SC(C)C(=O)O)nc3sc4c(c3c2=O)CCCC4)c1 (centres undefined)	.	-2	.	.	.	.	.
CC(=NCc1ccco1)c1c(C)[nH]n(-c2nc3ccccc3s2)c1=O	0	-3	3	6	2	-153	.
CCOC(=O)c1ccc(CNC(=O)Cn2nnc(-c3ccccc3)n2)o1	1	-5	2	5	3	-18	.
O=C(NCC1CCCO1)C(c1ccc(F)cc1)N(Cc1ccc(F)cc1)C(=O)Cn1nnc(-c2cccs2)n1 (centres undefined)	6	-3	-1	3	3	-10	.
CCS(=O)(=O)Nc1cccc(C2=NN(C(=O)c3ccco3)C(c3ccco3)C2)c1 (centres undefined)	.	47*	.	.	.	.	22*
Cc1ccc2nc(NC(=O)c3ccccc3F)sc2c1	.	1	.	.	.	.	.
CC(C)(C)c1ccc(-c2cn(-c3ccc(Br)cc3)c3[n+]2CCCS3)cc1	-3	50*	100*	84*	3	6	51*
O=C(O)c1ccc(NC2=C(Cl)C(=O)c3ccccc3C2=O)cc1	2	5	5	4	.	.	.
O=[N+]([O-])c1ccc(S(=O)(=O)c2ccccc2)nc1	.	101*	.	.	.	.	85*
Cc1ccc(NC(=O)Cc2noc3ccccc23)nc1	0	23*	0	1	4	-22	5
CC(=O)NNC(=O)c1cc2sccc2s1	-1	1	-4	0	.	.	.
SMILES	bCat nuc transl	IEC-6 cytotox	Ba/F3 V617F tox	BaF3 tox	MT stabilize HCS	APP transl inh	IEC-6 cytotox cf
Cc1ccccc1CS(=O)(=O)c1ncc(Cl)c(C(=O)Nc2ccc(F)cc2)n1	.	61*	.	.	.	.	10
CCOC(=O)c1ccc(N2CCOCC2)c(NC(=O)c2c(-c3ccccc3)noc2C)c1	125*	61*	75*	54*	.	.	50*
Cc1c(C(=O)OC2CCCC2)[nH]c2c1C(=O)CC(c1ccco1)C2 (centres undefined)	132*	88*	77*	81*	10	94*	57*
COc1ccc(C(=O)N/N=C(\C)c2ccccn2)cc1OC	.	40*	.	.	.	.	99*
CCOc1ccc(OCCSc2nc3ccccc3[nH]2)cc1	1	2	1	6	4	-3	.
O=S(=O)(Nc1cc(Cl)cc(Cl)c1)N1CCOCC1	.	1	.	.	.	.	.
O=C1CCCc2cc3c(cc21)CC1(C3)Cc2cc3c(cc2C1)C(=O)CCC3	72*	32*	-3	-6	.	.	35*
Cc1ccc(S(=O)(=O)N2CC(C)N(C(=O)N3CCOCC3)C2C)cc1 (centres undefined)	.	3	.	.	.	.	.
CC(C)Cc1ccc(C(C)C(N)=NCCc2ccccc2)cc1 (centres undefined)	.	64*	.	.	.	.	99*
O=C(Nc1ccc(Br)cn1)c1ccc(Br)s1	.	28*	.	.	.	.	2
